Sampled rows, rich in hits. Any-hit rate of the full collection: about 1.9%.
LEDGF integ inh: blockers of LEDGF/p75-dependent integrase strand transfer – biochemical, TR-FRET, high throughput, primary screen | TR-FRET IN-LEDGF/p75 DNA integration, Eu/Cy5 | inhibition, % at 3.7 µM | HIV-1 integrase (with human LEDGF/p75) | actives 0.64% (n = 370,000);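 active = inhibition above the screen-wide mean plus 3 SD, cut at about 13% in these data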;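 also: signal is the Cy5 over europium emission ratio at 671 and 618 nm; 0% = plate median of compound wells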
TDP2 inh: human TDP2 enzyme inhibitors, primary screen, biochemical, epi absorbance, recombinant enzyme. Tyrosyl-DNA phosphodiesterase 2 (Homo sapiens), O95551. T5PNP hydrolysis, p-nitrophenol absorbance 415 nm. inhibition, % at 12.8 µM. actives 0.34% (n = 370,000). AID 720702, 2013;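 active = inhibition above the mean of all tested compounds plus 3 SD, set per campaign, cut at about 25% in these data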;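 also: 0% = DMSO with enzyme and 100% = buffer with substrate but no TDP2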
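Test system: human TDP2 enzyme; Input: 120 nM TDP2 per well; Buffer or medium: Mg2+-containing Tris-HCl buffer, pH 7.5; Reagent: 5 mM T5PNP; Dosing: 12.8 µM single point, 1% DMSO; Incubation: reaction 2 h, 37 °C; Detection: p-Nitrophenol epi absorbance; Read-out: % inhibition relative to enzyme-containing and enzyme-free wells; Replicates: single well per compound.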
Casp6 inh: human caspase-6 inhibitors, primary screen, biochemical, VEID-R110 fluorescence, single point, set 2; P55212; purified caspase-6, Z-VEID-R110 cleavage fluorescence; inhibition, % at 12.5 µM; actives 0.53% (n = 350,000); AID 686996, 2013;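 active = mean inhibition across replicates at least about 35%, with every replicate also reaching that limit, limit read from the data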;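 also: 0% = median of neutral control wells and 100% = no fluorescence left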
MBD2 inh: inhibitors of MBD2 binding to methylated DNA, primary screen, biochemical, TR-FRET, DNA-binding domain, human; inhibition, % at 4.4 µM; MBD2 binding to methylated oligonucleotide; actives 0.31% (n = 370,000); Methyl-CpG-binding domain protein 2 (Homo sapiens), Q9UBB5; in the data active = inhibition above about 13%
UHRF1 binding: UHRF1 methylated DNA binding inhibitors, primary screen, counter-screen for MBD2 inhibitor project, biochemical, TR-FRET, human UHRF1, single concentration; UHRF1 binding to methylated oligo; inhibition, % at 4.4 µM; actives 0.75% (n = 370,000); AID 687016, 2013; in the data active = inhibition above about 21%;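 also: UHRF1 SRA domain binding a hemimethylated CpG hairpin DNA probe; 0% = median of test compound wells and 100% = reference inhibitor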
NSD2 HMT inh: NSD2 histone methyltransferase inhibitors, primary screen, biochemical, AlphaScreen, single concentration, set 2; Histone-lysine N-methyltransferase NSD2 (Homo sapiens), O96028; NSD2 peptide methylation, 120 min; inhibition, % at 12.5 µM; actives 0.54% (n = 310,000); AID 743445, 2014; in the data active = inhibition above about 50%
AlphaScreen art: AlphaScreen signal interference with preloaded methylated product, dose response, artefact control for NSD2 inhibitor project, biochemical, cherry-picked samples. shares compounds with NSD2 HMT inh. AlphaScreen artifact counterscreen, preloaded methylated H4 peptide. AC35, µM (series often up to 10 µM), inactives show top-dose activity change, negative = signal loss. actives 9.4% (n = 1,500); call rule not given here
* hit, by the source's call; x = no result given.

SMILES	LEDGF integ inh	TDP2 inh	Casp6 inh	MBD2 inh	UHRF1 binding	NSD2 HMT inh	AlphaScreen art
CCCOc1ccc(/C=C/C(=O)O)cc1OC	-1	6	1	-1	1	2	x
Cc1ccc(CN2CC(C(=O)Nc3ccccc3N3CCCC3)CC2=O)cc1 (configuration not stated)	-2	-13	-97	2	5	6	x
C[C@@H]1CCCCO[C@@H](CN(C)C(=O)Nc2ccc3c(c2)OCO3)[C@@H](C)CN([C@H](C)CO)C(=O)c2cc(NC(=O)c3ccccc3)ccc2O1	x	x	-2	x	x	x	x
Cc1ccccc1NC(=S)Nc1cccc2cnccc12	-4	17	17	-5	-3	104*	6%
COC(=O)c1ccc(-n2nnnc2SCC(=O)NCc2cccc(C(=O)O)c2)cc1	2	-9	x	3	4	107*	3%
CCc1ccc(Nc2ncc3c(n2)CC(C)CC3=O)cc1 (configuration not stated)	-4	-10	0	1	2	13	x
O=C1C(Cl)=C(NCCc2ccccc2)C(=O)c2ccccc21	7	19	44*	-18	-17	81*	-18%
COc1cc(/C=C2\C(=N)N3N=C(S(C)(=O)=O)SC3=NC2=O)ccc1OC(=O)c1cccs1	1	12	43*	1	5	62*	-7%
O=C(O)c1cc(-c2ccco2)nn1-c1ccc(Cl)cc1	3	-6	50*	7	12	60*	-5%
COc1ccc(NC(=O)CC2C(=O)NCCN2C(=O)c2ccc(N(C)C)cc2)cc1 (configuration not stated)	1	-6	-1	2	1	64*	-2%
O=S(=O)(c1ccc(-c2nnco2)cc1)N1CCCCC1	0	-11	0	-2	2	93*	-1%
C[C@@H]1CN([C@@H](C)CO)C(=O)CCCn2nncc2CO[C@@H]1CN(C)C(=O)OCc1ccccc1	1	-4	-4	5	4	x	x
COC1=C/C(=C/c2c(N)n3nc(CC(=O)N4CCCC4)sc3nc2=O)C=CC1=O	5	-6	1	-1	7	6	x
COC(=O)C[C@H]1C[C@@H]2c3cc(NS(=O)(=O)c4ccc(OC)cc4)ccc3O[C@@H]2[C@H](CO)O1	0	-4	-2	1	0	x	x
O=C(C[C@@H]1C[C@H]2c3cc(NC(=O)CC4CC4)ccc3O[C@H]2[C@H](CO)O1)NCc1ccccc1F	x	x	0	x	x	x	x
COCC(=O)N(C[C@H]1N[C@H](CO)[C@@H]1c1ccc(C2=CCCCC2)cc1)C(C)C	x	x	0	x	x	x	x
CCC(C)NCCCCOc1ccc(Cl)cc1C (configuration not stated)	0	-8	x	1	5	60*	-5%
CCC(C)NCCCOc1cc(Cl)ccc1Cl (configuration not stated)	3	8	x	-2	-2	52*	-1%
O=C(CN1CCOCC1)Nc1ccc(Oc2ccccc2)cc1	1	-1	x	-2	0	53*	0%
COc1ccc(C(=O)NCC(=O)OCc2ccc(Br)cc2)cc1	0	-7	-2	-2	1	-1	x
CCCC(=O)N(Cc1cc(=O)[nH]c2ccccc12)c1ccc(C)cc1C	4	-5	6	7	2	0	x
O=C(O)c1cccc(NC2=C(Cl)C(=O)c3ccccc3C2=O)c1	1	0	25	-10	-3	99*	-4%
O=C1Nc2ccc(S(=O)(=O)NCc3ccco3)c3cccc1c23	4	-5	x	-10	-2	135*	-2%
Cc1[nH]n(-c2ccccc2)c(=O)c1C(C[N+](=O)[O-])c1ccc(Cl)cc1 (configuration not stated)	3	27*	x	-6	-9	100*	0%
O=C(C[C@@H]1CC[C@@H]2[C@H](COC[C@@H](O)CN2Cc2ccccc2F)O1)N1CCc2ccccc2C1	x	x	-2	x	x	x	x
SMILES	LEDGF integ inh	TDP2 inh	Casp6 inh	MBD2 inh	UHRF1 binding	NSD2 HMT inh	AlphaScreen art
CC=Cc1ccc2n(c1=O)C[C@H]1[C@H](CO)[C@@H](C(=O)NCc3ccccc3)[C@@H]2N1CC (mixture of isomers)	x	x	4	x	x	x	x
CC(C)(C)c1[nH]nc2c1C(c1ccoc1)C(C#N)=C(N)O2 (configuration not stated)	4	5	x	-4	-2	76*	-2%
CO[C@@H]1CN(C)C(=O)c2cc(NS(=O)(=O)c3ccccc3)ccc2OC[C@@H](C)N(Cc2cccnc2)C[C@H]1C	x	x	1	x	x	x	x
Cc1cccc(-n2c(Cn3nc(C)c([N+](=O)[O-])c3C)n[nH]c2=S)c1	-2	2	x	-6	-2	125*	2%
COc1cccc(NC(=O)c2ccc3c(c2)OCCO3)c1	-2	18	-2	3	-2	113*	-2%
O=C(Nc1cccc(F)c1)N1CC(=O)N2[C@H](C1)[C@@H](c1ccc(C#CCC3CCCC3)cc1)[C@@H]2CO	x	x	1	x	x	x	x
CCN1CCc2nc3ccccc3c(C(=O)Nc3ccc(NC(C)=O)cc3)c2C1	4	-9	-4	1	4	59*	0%
CCCCN(C(=O)c1cc(-c2ccco2)nc2ccccc12)c1c(N)n(CCCC)c(=O)[nH]c1=O	11	11	20	-5	11	x	x
CN(C)C(=O)c1ccc(-c2ccc([C@@H]3[C@H](CO)N4CCCCN(CC5CCOCC5)C[C@@H]34)cc2)cc1	x	x	1	x	x	x	x
COCC(=O)N1[C@@H](CO)[C@H](c2ccccc2)[C@@H]1CN(C)C(=O)c1ccncc1	x	x	0	x	x	x	x
C=CCOc1ccc(NC(=O)C2CC(=O)N(C(C)C)C2)cc1 (configuration not stated)	-2	-3	x	3	1	56*	3%
O=C(C[C@H]1C[C@@H]2c3cc(NC(=O)NC4CCCCC4)ccc3O[C@@H]2[C@@H](CO)O1)NCc1ccncc1	x	x	-1	x	x	x	x
Cc1ccc(S(=O)(=O)N(C)C[C@H]2Oc3ccc(N(C)C)cc3CC(=O)N([C@@H](C)CO)C[C@H]2C)cc1	x	x	0	x	x	x	x
CCN(CC)CCCNC(=O)C1CCN(C(=O)c2oc3cc4sc(N(C)C)nc4cc3c2C)CC1	-1	6	-12	3	5	57*	0%
COc1cccc(NC(=O)N[C@H]2CC[C@@H](CC(=O)NCc3ccccn3)O[C@@H]2CO)c1	x	x	0	x	x	x	x
Cc1ccc(OCc2cnc(Cl)s2)c(C)c1	6	-1	1	8	6	52*	0%
C[C@@H]1CN([C@H](C)CO)C(=O)c2cccc(N(C)C)c2O[C@H]1CN(C)Cc1ccc(-c2ccccc2)cc1	x	x	0	x	x	x	x

From PubChem
